Screening results (PubChem)
The list is not random: actives were taken first. Their share in the collection is about 2.3%.
OXTR potentiate: potentiates the human oxytocin receptor response. AID 2445. activation, % at 3 µM. hit rate 0.061% among 320,000. CHO-OTR cells, Fluo-8 calcium fluorescence, potentiator mode; 0% = oxytocin EC15, 100% = EC100;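 active means activation above that plate's cutoff, the mean activation of tested compounds plus 3 SD, cut at about 6.6% in these data, passing the limit was not always enough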;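 further: 100% uses oxytocin at 75 nM as the full agonist control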
Target sequence (P30559 whole entry, looked up): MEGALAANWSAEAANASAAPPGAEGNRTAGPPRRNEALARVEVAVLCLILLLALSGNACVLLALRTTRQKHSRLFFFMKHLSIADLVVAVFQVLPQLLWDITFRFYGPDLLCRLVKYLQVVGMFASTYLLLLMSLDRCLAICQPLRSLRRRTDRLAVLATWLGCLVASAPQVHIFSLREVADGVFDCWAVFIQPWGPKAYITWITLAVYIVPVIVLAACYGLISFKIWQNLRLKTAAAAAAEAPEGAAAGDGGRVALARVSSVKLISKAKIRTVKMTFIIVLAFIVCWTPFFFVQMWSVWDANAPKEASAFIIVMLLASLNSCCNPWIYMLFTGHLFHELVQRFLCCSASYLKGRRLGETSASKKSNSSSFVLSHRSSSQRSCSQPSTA
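Dosing: Single dose, 3.0 µM nominal final compound concentration | Material: Human OTR in CHO cells | Technique: Kinetic Fluo-8 calcium fluorescence | Benchmarks: EC15 oxytocin alone as 0%, 75 nM oxytocin as 100% | Probe or stimulus: Oxytocin at about EC15, sub-maximal agonist stimulus | Incubation: Compound 6 min at room temperature before oxytocin, 100 s read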
V1R ag counter: V1a receptor agonism, counter-screen for OXTR agonists; P37288; CHO-V1R cells, Fluo-8 calcium fluorescence, agonist mode; 0% DMSO, 100% 3 nM vasopressin; activation, % at 3 µM; hit rate 0.25% among 320,000;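 active means activation above the mean activation of all tested compounds plus 3 SD, per screening run, cut at about 20% in these data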;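 further: signal is peak over basal fluorescence ratio across a 100 second FLIPR read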
OXTR agonist: human OXTR agonism. activation, % at 3 µM. hit rate 0.32% among 320,000. CHO-OTR cells, Fluo-8 calcium fluorescence; normalized: DMSO 0%, oxytocin 100%;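 active means activation above the mean of all tested compounds plus 3 SD, cutoff set per screening run, cut at about 20% in these data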;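 further: peak over basal fluorescence ratio from a 100 s FLIPR kinetic read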
TAAR1 agonist: agonists of human TAAR1. Q96RJ0. activation, % at 3 µM. CHO RD-HGA16 TAAR1, Fluo-8 calcium fluorescence; vehicle wells 0%, saturating PEA agonist 100%. hit rate 0.99% among 360,000;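 active means activation above the mean activation of all test compounds in the run plus 3 SD, cut at about 38% in these data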
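Assay system – CHO-derived RD-HGA16 cells with stable Gα16 and human TAAR1 · Compound dosing – one-point dosing at 3 µM (nominal) · Incubation – 17-24 h seeding, 75 min 37 °C dye, 30 min RT · Measured by – kinetic Fluo-8 calcium fluorescence · Control set – DMSO vehicle as 0%, PEA at EC100 as 100% · Repeats – single well for each compound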
TAAR1 antag: antagonists of human TAAR1 | Q96RJ0 | CHO RD-HGA16 TAAR1, Fluo-8 calcium fluorescence, antagonist | inhibition, % at 3 µM | hit rate 1.5% among 360,000 | AID 624466;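 active means inhibition above a per-plate cutoff, the mean inhibition of test compounds on that plate plus 3 SD, cut at about 49% in these data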;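 further: 0% = DMSO plus EC80 beta-PEA response and 100% = DMSO alone without agonist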
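Test system: CHO RD-HGA16 cells bearing hTAAR1 | Reagent: β-PEA, EC80 | Compound dosing: 3 µM, single point | Schedule: Dye loading 75 min at 37 °C, then 30 min room temperature | Signal: Calcium fluorescence with Fluo-8 | Evaluation: Percent inhibition of PEA-evoked calcium signal, max/basal emission ratio | Control set: DMSO-only wells and EC80 β-PEA-stimulated wells | Repeats: Singlicate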
nonsel antag count: counter-screen for TAAR1 antagonists: nonselective antagonists | counterscreen cell line, calcium fluorescence, antagonist mode | hit rate 77% among 2,400 | shares compounds with TAAR1 antag | inhibition, % at 3 µM; in the data active means inhibition above about 22%;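 further: CHO-Ga16 host cells stimulated with ATP at an EC80 level; 0% = agonist EC80 plus vehicle and 100% = vehicle without agonist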
TAAR1 ant conf: confirmation of human TAAR1 antagonists; TAAR1-expressing cells, fluorescence antagonist read-out; hit rate 40% among 2,400; shares compounds with TAAR1 antag; inhibition, % at 3 µM; AID 651785; in the data active means inhibition above about 49%;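 further: CHO-Ga16 host cells challenged with agonist PEA near its EC80; 0% = agonist at EC80 plus vehicle and 100% = vehicle with no agonist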
Ga16 nonsel ag: nonselective Ga16 agonism, counter-screen | activation, % at 3 µM | Ga16-expressing cells, calcium fluorescence, agonist counterscreen | hit rate 18% among 2,400 | shares compounds with TAAR1 antag; in the data active means activation above about 12%;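 further: 0% = vehicle wells and 100% = saturating stimulus response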
TAAR1 ag count: TAAR1 agonism, antagonist counter-screen; activation, % at 3 µM; hTAAR1 cell line, fluorescence activation, agonist mode; shares compounds with TAAR1 antag; AID 651955; hit rate 2% among 2,400; in the data active means activation above about 37%;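 further: CHO cells stably expressing TAAR1 with calcium dye readout; 0% = DMSO vehicle and 100% = full agonist response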
Numbers without * were called inactive; nt = not tested or not shown.

SMILES	OXTR potentiate	V1R ag counter	OXTR agonist	TAAR1 agonist	TAAR1 antag	nonsel antag count	TAAR1 ant conf	Ga16 nonsel ag	TAAR1 ag count
Cc1ccc2nc(-c3cccc(-c4cccc(Cl)c4)c3)c(NCc3ccccc3)n2c1	-11	0	-2	10	73*	32*	33	2	3
COc1ccc(-c2oc3ccc(N4CCOCC4)cc3c2C#CCO)cc1	-21	1	3	7	58*	23*	44	5	10
O=C(c1cc(C(=O)NCCc2ccccc2)c(=O)n(CCc2ccccc2)c1)c1cc(Cl)ccc1O	-10	0	-1	16	65*	38*	61*	6	3
CCN(CC)S(=O)(=O)c1ccc(NC(=O)c2cc(-c3ccccc3)nc3ccccc23)cc1	-10	0	0	3	54*	27*	35	8	-2
CC(C)(C)OC(=O)C[C@@H]1C/C=C\C[C@H](CC(=O)N[C@H](CO)Cc2ccccc2)C(=O)N[C@@H](Cc2ccccc2)COC1=O	-4	-1	0	17	59*	28*	40	5	1
COc1ccc(-c2noc(CCC(=O)N3CCN(c4ccccc4OC)CC3)n2)cc1	nt	nt	nt	6	27	nt	nt	nt	nt
C/C(=N\OCc1nc2ccccc2c(=O)n1/N=C/c1cc([N+](=O)[O-])ccc1O)c1ccccc1	-8	13	9	9	64*	31*	47	8	5
Cc1cccc(NC(=O)c2oc3ccc(S(=O)(=O)N4CCOCC4)cc3c2C)c1C	-7	4	3	18	58*	31*	51*	9	9
CCN(CC(=O)Nc1cc(Cl)ccc1C)C(=O)C1CCN(c2ncnc3sc(C)c(C)c23)CC1	nt	nt	nt	14	83*	34*	54*	9	6
O=C1CCCN2N=C(SCC(=O)Nc3cccc(Cl)c3)SC2=N1	-12	13	11	13	-9	nt	nt	nt	nt
COc1cccc(CN(C)C(=O)CSCC(=O)Nc2cccc(C)c2)c1OC	-4	1	2	11	-18	nt	nt	nt	nt
O=C(N/N=C/c1sc(N2CCOCC2)nc1-c1ccccc1)c1ccc(O)cc1	-9	0	-1	2	22	nt	nt	nt	nt
O=C(/C=C/c1cc([N+](=O)[O-])ccc1OC(F)F)Nc1cccc(OC(F)F)c1	-10	0	0	5	75*	34*	65*	7	4
CCC(C)Sc1cccc(-c2nc3ccc(C)cn3c2NCc2ccccc2)c1 (centres undefined)	-12	-2	-2	13	91*	45*	76*	9	12
COC(=O)c1cccc(S(=O)(=O)N(Cc2ccco2)Cc2cc3cc(OC)ccc3[nH]c2=O)c1	-4	4	-2	19	58*	24*	59*	10	28
CCCCn1c(N)c(N(CCOC)C(=O)CSCc2cccc(C)c2)c(=O)[nH]c1=O	3	0	0	5	-28	nt	nt	nt	nt
CC(C)CC(C(=O)NC1CCCC1)N(Cc1cccs1)C(=O)c1snc(C(N)=O)c1N (centres undefined)	-2	-1	-3	7	55*	29*	40	6	3
COCC(C)n1c(C)cc(C(=O)COC(=O)/C=C/c2cccc(F)c2)c1C (centres undefined)	-34	6	6	5	-8	nt	nt	nt	nt
CN(C)S(=O)(=O)c1ccc(C(=O)N2CCN(S(=O)(=O)c3ccc4c(c3)OCCO4)CC2)cc1	nt	nt	nt	10	-5	nt	nt	nt	nt
